Assay outcomes as filed in PubChem BioAssay.
In the library only some 12% were active in any assay of this set; here they are far more common.
ROMK primary: ROMK potassium channel modulators, primary screen, cell-based, thallium flux, MLSMR library. B-score at 10 µM. Tet-inducible ROMK, thallium flux fluorescence; actives lie on both sides. hit rate 2% among 130,000. ATP-sensitive inward rectifier potassium channel 1 (Homo sapiens), P48048;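 active = signal ratio slope over the read window, or its plate-corrected B-score, at least 3 SD from the plate mean, either direction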;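 note: B-score of the F/F0 ratio slope over 7 to 12 s after thallium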
Target sequence (P48048 whole entry, looked up): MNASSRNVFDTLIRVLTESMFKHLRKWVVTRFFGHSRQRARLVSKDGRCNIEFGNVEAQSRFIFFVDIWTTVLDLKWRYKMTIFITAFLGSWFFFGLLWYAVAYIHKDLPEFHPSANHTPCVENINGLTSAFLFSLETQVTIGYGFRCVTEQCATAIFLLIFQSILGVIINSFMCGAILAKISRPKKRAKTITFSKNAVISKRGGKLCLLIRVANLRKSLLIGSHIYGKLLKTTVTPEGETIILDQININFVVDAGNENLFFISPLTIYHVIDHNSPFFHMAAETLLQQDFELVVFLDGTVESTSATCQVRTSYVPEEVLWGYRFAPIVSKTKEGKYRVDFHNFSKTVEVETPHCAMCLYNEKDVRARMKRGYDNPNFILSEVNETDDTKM
Diaphorase inh: diaphorase inhibitors and chemical oxidizers, primary screen, counter-screen for diaphorase-coupled primary assays, biochemical, uHTS, resorufin fluorescence; diaphorase resazurin-to-resorufin fluorescence, NADH, 16 min; bacterial (C. kluyveri) enzyme, not human; inhibition, % at 20 µM; hit rate 0.69% among 190,000; AID 1217, 2008;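 active = primary screen inhibition at 20 µM above a set limit, cut at about 50% in these data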;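 note: plate controls were DMSO with full reaction for no effect and wells lacking NADH for full effect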
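material = Clostridium kluyveri diaphorase enzyme | amount = 0.14 U/mL diaphorase, enzyme working solution | schedule = incubation 16 min, room temperature | detection = fluorescence of resorufin formed from resazurin, Ex 544/Em 590 nm | benchmarks = positive control minus NADH, DMSO neutral control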
WT yeast gro inh: growth inhibition of WT strain, primary screen, mitochondrial fusion inhibitor project, WT and mutant strains, chemical genetic | mitochondrial fusion phenotypic screen | inhibition, % at 10 µM | hit rate 2.1% among 190,000; in the data active = inhibition above about 58%; tested in S. cerevisiae
Diaph act CS: compounds boosting diaphorase resazurin reduction – biochemical, uHTS, resorufin fluorescence, counter-screen for diaphorase-coupled primary assays, primary screen; Diaphorase/resazurin coupled assay, 16 min; hits give high values; 1 = vehicle wells, 0 = NADH-free wells; activation factor at 20 µM; hit rate 0.005% among 190,000;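 active = diaphorase activity raised at least twofold by the compound at 20 µM; inactive = activation factor below 2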
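Material: Clostridium kluyveri diaphorase, purified enzyme; Quantity: enzyme 0.07 U/mL final; Medium: HEPES pH 7.4 buffer with MgCl2 and Tween 20; Dosing: single compound dose of 20 µM, 1% DMSO final; Schedule: 16 min reaction at room temperature; Measured by: red resorufin fluorescence at 544/590 nm excitation/emission.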
Cl transport mod: KCC2 cotransporter modulators, thallium flux, primary screen, cell-based, HEK293 KCC2, FluoZin-2 fluorescence, MLSMR; Solute carrier family 12 member 5 (Homo sapiens), Q9H2X9; KCC2 cells, thallium flux FluoZin-2 fluorescence; B-score of Tl+ flux slope (higher = more flux/activation; lower = inhibition) at 10 µM; hit rate 2.2% among 190,000; AID 1456, 2008;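 active = thallium flux slope and its plate-corrected score both differing from the plate sample mean at a set confidence after two filtering rounds, in either direction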;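 note: slope of fluorescence scaled to starting intensity during 10 to 20 s after thallium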
L major viab: Leishmania major promastigote growth inhibition, primary screen; Leishmania major promastigotes, resazurin fluorescence viability; inhibition, % at 10 µM; hit rate 9% among 200,000; AID 1063, 2008; in the data active = inhibition above about 50%;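 note: promastigotes grown with compound for 44 hours at 28 °C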
Starred values were filed as active, the others as inactive.

`CCNC(=O)c1cc(Cl)ccc1OC` gave Diaphorase inh 6, WT yeast gro inh 1, Diaph act CS 0.9, Cl transport mod 0.24 and L major viab 56*.
`CCC(C)n1c(C)nc2c(c1=O)c1nc3ccccc3nc1n2CCC1=CCCCC1` (stereo not drawn) gave Diaphorase inh 64*, WT yeast gro inh 5, Diaph act CS 0.4 and L major viab 57*.
C=CCOc1c(Cl)cc(CNc2ccc(N(C)C)cc2)cc1OC was read as Diaphorase inh 24, WT yeast gro inh 54, Diaph act CS 0.8 and L major viab 101*.
For CCOC(=O)c1[nH]c2ccccc2c1NC(=O)c1ccc(S(=O)(=O)N2CCCC2)cc1 the results were ROMK primary 0.082, Diaphorase inh 16, WT yeast gro inh -3, Diaph act CS 0.8, Cl transport mod 0.049 and L major viab -1.
Screening Cc1ccc(-c2csc(NC(=O)CSc3nc4ccccc4c(=O)n3CCCN(C)C)n2)cc1 returned ROMK primary -1.8, Diaphorase inh -20, WT yeast gro inh 82*, Diaph act CS 1.2, Cl transport mod 1.5 and L major viab 100*.
For O=C(Nc1ccc(-c2nc3ccccc3[nH]2)cc1)C1CCCO1 (stereo not drawn) the results were Diaphorase inh 1, WT yeast gro inh 69*, Diaph act CS 1 and L major viab 6.
`O=[N+]([O-])c1nn(-c2ccccc2)n(O)c1=NCCc1ccccc1` gave ROMK primary -0.99, Diaphorase inh 5, WT yeast gro inh -36, Diaph act CS 1, Cl transport mod 0.017 and L major viab 91*.
Cc1nn(-c2ccccc2)c2c1C(c1ccc(O)c(O)c1)N1C(=N2)C(Nc2ccccc2)=Nc2ccccc21 (stereo not drawn) was read as Diaphorase inh 26, WT yeast gro inh 2, Diaph act CS 0.7, Cl transport mod -0.13 and L major viab 90*.
NC(N)=NS(=O)(=O)c1ccc(NC(=S)NC(=O)c2sc3ccccc3c2Cl)cc1 was read as Diaphorase inh 1, WT yeast gro inh 11, Diaph act CS 1, Cl transport mod 1.3 and L major viab -2.
For COc1ccc(N(C(=O)C2COc3ccccc3O2)C(C(=O)NC2CCCCC2)c2ccccc2)cc1OC (stereo not drawn) the results were Diaphorase inh 23, WT yeast gro inh -2, Diaph act CS 0.8, Cl transport mod -0.27 and L major viab 99*.
COCCCNC(=S)NC1CCCCC1 was read as Diaphorase inh -1, WT yeast gro inh 14, Diaph act CS 1, Cl transport mod 0.21 and L major viab -5.
`Cc1ccc(S(=O)(=O)NCCc2nnc3ccc(SCC(=O)Nc4nc(C)cs4)nn23)cc1` gave ROMK primary 0.6, Diaphorase inh 29, WT yeast gro inh 2, Diaph act CS 0.7, Cl transport mod 0.83 and L major viab -5.
CCc1ccc(NC(=S)N(Cc2ccccc2)Cc2ccccn2)cc1 was read as ROMK primary 0.33, Diaphorase inh 8, WT yeast gro inh 68*, Diaph act CS 0.9 and L major viab 22.
O=C(Nc1ccc(F)cc1)c1nc[nH]c1C(=O)Nc1ccc([N+](=O)[O-])cc1 was read as Diaphorase inh 10, WT yeast gro inh 11, Diaph act CS 0.9, Cl transport mod 0.96 and L major viab 92*.
`FC(F)Oc1ccc(-c2c[n+]3c(n2-c2ccccc2)CCCCC3)cc1` gave ROMK primary -0.8 and Cl transport mod 1.2.
Cc1ccc(S(=O)(=O)N(C)C)cc1NC(=O)c1ccncc1 was read as ROMK primary 1.7, Diaphorase inh 3, WT yeast gro inh -21, Diaph act CS 1, Cl transport mod 1.6 and L major viab -4.
Screening S=c1[nH]c2ccc3ccccc3c2[nH]1 returned ROMK primary 0.39, Diaphorase inh 9, WT yeast gro inh 57, Diaph act CS 0.9, Cl transport mod -0.94 and L major viab -6.
Screening Cc1cccc(Sc2c([N+](=O)[O-])ncn2C)c1 returned ROMK primary -0.27, Diaphorase inh 6, WT yeast gro inh 55, Diaph act CS 0.9, Cl transport mod -0.72 and L major viab 93*.
For CCCCCNCc1ccc(OCc2ccc(Cl)nc2)c(OC)c1 the results were ROMK primary -0.3, Diaphorase inh 6, WT yeast gro inh 24, Diaph act CS 0.9, Cl transport mod 0.22 and L major viab 100*.
For NS(=O)(=O)c1cccc(NC(=O)Cn2cnc3ccccc3c2=O)c1 the results were ROMK primary 0.82, Diaphorase inh 16, WT yeast gro inh 3, Diaph act CS 0.8, Cl transport mod 0.28 and L major viab -1.
Screening C=CCNC(=O)CSc1nnc(-c2ccccc2Br)n1-c1cccc(C(F)(F)F)c1 returned ROMK primary 0.65, Diaphorase inh 10, WT yeast gro inh -13, Diaph act CS 0.9, Cl transport mod -1.3 and L major viab 79*.
For C=CCn1cnc2c(c1=O)c1nc3ccccc3nc1n2/N=C/c1cccc(OC)c1OC the results were Diaphorase inh 4 and Diaph act CS 1.
For CC(C)=CCCC(C)CN1CCC(N2CCC(C(=O)N3CCCC3)CC2)CC1 (stereo not drawn) the results were ROMK primary -0.51, Diaphorase inh -2, WT yeast gro inh 6, Diaph act CS 1, Cl transport mod 0.1 and L major viab 73*.
Screening Cc1cccc(NCc2n[nH]c(=S)n2-c2ccccc2)c1 returned ROMK primary 0.12, WT yeast gro inh -12, Cl transport mod -0.11 and L major viab -6.
For COC(=O)c1ccc2c(=O)n(CC3CCCO3)c(SCC(=O)Nc3ccccc3Cl)nc2c1 (stereo not drawn) the results were Diaphorase inh 11, WT yeast gro inh 12, Diaph act CS 0.9, Cl transport mod 0.49 and L major viab 1.
`Cc1cc(C)cc(NC(=O)c2snc3c(=O)[nH]cnc23)c1` gave ROMK primary 0.23, Diaphorase inh 15, WT yeast gro inh -5, Diaph act CS 0.8, Cl transport mod -1.4 and L major viab -20.
`Cc1ccccc1NC(=O)C1CC(=O)N(Cc2ccccc2)C1` (stereo not drawn) gave ROMK primary 0.0014, Diaphorase inh 10, WT yeast gro inh -8, Diaph act CS 0.9, Cl transport mod -1.1 and L major viab -8.
Cc1ccc(Cn2ccc(NC(=O)c3cc(-c4ccc(F)cc4)on3)n2)cc1 was read as ROMK primary 0.37, Diaphorase inh -15, WT yeast gro inh -3, Diaph act CS 1.1 and L major viab 40.
For COc1ccccc1C(=O)C1CCCN(C(=O)c2ccccn2)C1 (stereo not drawn) the results were ROMK primary 0.96, Diaphorase inh -19, WT yeast gro inh 5, Diaph act CS 1.2 and L major viab -4.
